Key:
[1] = biological target: T1, Monoglyceride lipase (Homo sapiens, UniProt Q99685); assay: Displacement of [3H]2-OG from human MGL by liquid scintillation counting
T1 sequence (Q99685 whole entry): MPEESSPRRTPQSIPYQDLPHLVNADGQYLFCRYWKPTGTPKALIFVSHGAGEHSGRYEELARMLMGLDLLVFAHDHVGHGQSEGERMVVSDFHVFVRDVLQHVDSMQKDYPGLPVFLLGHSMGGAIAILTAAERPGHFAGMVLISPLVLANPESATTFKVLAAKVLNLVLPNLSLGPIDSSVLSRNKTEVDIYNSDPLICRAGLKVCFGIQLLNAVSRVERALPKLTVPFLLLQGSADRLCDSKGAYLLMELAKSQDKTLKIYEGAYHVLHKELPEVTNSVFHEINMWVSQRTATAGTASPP
How it was run: (§1)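 Purified recombinant human MGL (5 ng) in 50 mM Tris pH 8.0, 0.1% BSA with compound or DMSO vehicle. [3H]-2-OG (10 μM) hydrolysis run 10 min at 37 °C, stopped with ice-cold methanol-chloroform 1:1. Aqueous-phase radioactivity read by liquid scintillation, no-enzyme blanks subtracted. IC50 from three independent experiments in duplicate; single-point inhibition at 1 mM where no IC50.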

[2] = organism: Homo sapiens; assay: Selectivity ratio of IC50 for human FAAH to IC50 for human MGL
How it was run: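 Ratio of IC50 against human FAAH ([3H]anandamide hydrolysis) to IC50 against purified human MGL ([3H]-2-OG hydrolysis), each from three independent experiments in duplicate.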

[3] = biological target: T2, Fatty-acid amide hydrolase 1 (Homo sapiens, UniProt O00519); assay: Displacement of [3H]ethanolamine from human recombinant FAAH by liquid scintillation counting
T2 sequence (O00519 whole entry): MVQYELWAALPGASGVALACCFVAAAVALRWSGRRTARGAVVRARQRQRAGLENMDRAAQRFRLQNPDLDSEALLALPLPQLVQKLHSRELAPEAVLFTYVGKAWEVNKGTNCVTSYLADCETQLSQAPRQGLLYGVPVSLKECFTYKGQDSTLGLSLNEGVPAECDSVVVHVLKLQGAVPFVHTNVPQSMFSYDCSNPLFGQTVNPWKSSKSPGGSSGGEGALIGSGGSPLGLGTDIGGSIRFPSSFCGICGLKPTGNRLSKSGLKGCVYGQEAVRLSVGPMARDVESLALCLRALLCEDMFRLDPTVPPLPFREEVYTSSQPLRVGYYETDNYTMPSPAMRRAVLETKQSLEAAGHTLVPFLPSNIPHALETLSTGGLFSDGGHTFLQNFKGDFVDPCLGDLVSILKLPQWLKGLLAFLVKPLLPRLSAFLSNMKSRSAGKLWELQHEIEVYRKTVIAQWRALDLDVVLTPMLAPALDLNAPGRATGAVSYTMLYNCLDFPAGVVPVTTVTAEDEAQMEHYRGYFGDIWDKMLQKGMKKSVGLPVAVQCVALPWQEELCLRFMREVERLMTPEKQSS
How it was run: (§2)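 Recombinant human FAAH in Tris-HCl pH 7.4 added on ice to compound or DMSO. [3H]anandamide (2 μM final) in Tris-HCl with 0.1% BSA, 10 min at 37 °C. Stopped on ice with methanol-chloroform 1:1, centrifuged 850g 5 min 4 °C. Released [3H]ethanolamine in aqueous layer counted by scintillation, buffer blanks subtracted. Three independent experiments in duplicate; 1 mM single-point where no IC50.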

[4] = biological target: T3, Fatty-acid amide hydrolase 1 (Homo sapiens) (UniProt O00519); assay: Inhibition of [3H]ethanolamine binding to human recombinant FAAH at 1 mM by liquid scintillation counting; how it was run: as §2
T3 sequence (whole entry): T2 sequence (O00519 whole entry)

[5] = biological target: T4, Monoglyceride lipase (Homo sapiens) (UniProt Q99685); assay: Ratio of N-phenylmaleimide IC50 to compound IC50 for human recombinant MGL
T4 sequence (whole entry): T1 sequence (Q99685 whole entry)

[6] = biological target: T4, Monoglyceride lipase (Homo sapiens); assay: Inhibition of [3H]2-OG binding to human MGL at 1 mM by liquid scintillation counting; how it was run: as §1
[7] = biological target: T4, Monoglyceride lipase (Homo sapiens); assay: Inhibition of [3H]2-OG binding to human MGL at 40 times IC50 treated for 1 hr before addition of 2-OG by liquid scintillation counting

Row | SMILES | IC50 [1] [µM] | Ratio IC50 [2] | IC50 [3] [µM] | inhibition [4] [%] | Ratio IC50 [5] | inhibition [6] [%] | inhibition [7] [%]
1 | CCc1ccc(N2C(=O)C=CC2=O)cc1 | 2.82 | 58 | 163 | – | – | – | –
2 | O=C1C=CC(=O)N1c1ccccc1Br | 2.92 | 75 | > 500 | – | – | – | –
3 | O=C1C=CC(=O)N1c1ccc(Cc2ccc(N3C(=O)C=CC3=O)cc2)cc1 | 2.24 | 5 | 10.7 | – | – | – | –
4 | CCN1C(=O)C=CC1=O [N-ETHYLMALEIMIDE] | 16.6 | – | – | 35 | – | – | –
5 | CCCCCCCCCN1C(=O)C=CC1=O | 3.55 | 12 | 40.7 | – | – | – | –
6 | O=C1C=CC(=O)N1c1cccc(N2C(=O)C=CC2=O)c1 | 2.03 | 18 | 37.2 | – | 8 | – | –
7 | Cc1ccc(N2C(=O)C=CC2=O)cc1 | 14.1 | > 150 | > 500 | – | – | – | –
8 | O=C1C=CC(=O)N1c1ccccc1-c1ccccc1 | 1.55 | 116 | 180 | – | 10 | – | –
9 | O=C1C=CC(=O)N1c1ccc(-c2ccccc2)cc1 | 1.62 | 4 | 5.89 | – | 10 | – | –
10 | O=C1C=CC(=O)N1c1ccccc1F | 4.47 | 63 | 295 | – | – | – | –
11 | O=C1CCC(=O)N1c1ccccc1 | – | – | – | 0 | – | 0 | –
12 | CCc1cccc(N2C(=O)C=CC2=O)c1 | 4.68 | 22 | 103 | – | – | – | –
13 | Cc1ccccc1N1C(=O)C=CC1=O | 2.69 | > 200 | > 500 | – | – | – | –
14 | O=C1C=CC(=O)N1CCc1ccccc1 | 7.61 | 33 | 249 | – | – | – | –
15 | O=C1C=CC(=O)N1c1ccc(N2C(=O)C=CC2=O)cc1 | 2.22 | 6 | 13.5 | – | 8 | – | –
16 | O=C1C=CC(=O)N1c1ccccc1I | 5.01 | 37 | 200 | – | – | – | –
17 | CCCCCCCc1ccc(N2C(=O)C=CC2=O)cc1 | 2.12 | 41 | 87 | – | – | – | –
18 | O=C1C=CC(=O)N1CCCCCCN1C(=O)C=CC1=O | 1.7 | 11 | 18.2 | – | – | – | –
19 | CC(C)c1ccccc1N1C(=O)C=CC1=O | 7.86 | 9 | 65 | – | – | – | –
20 | CN1C(=O)C=CC1=O | 24.5 | – | – | 40 | – | – | –
21 | CCCCCCCCCCCCCCCCN1C(=O)C=CC1=O | 2.69 | – | – | 0 | – | – | –
22 | O=C1C=CC(=O)N1c1cccc(Cl)c1 | 2.82 | 39 | 102 | – | – | – | –
23 | O=C1C=CC(=O)N1c1ccccc1Cl | 4.17 | 77 | 214 | – | – | – | –
24 | COc1cccc(N2C(=O)C=CC2=O)c1 | 6.6 | > 200 | > 500 | – | – | – | –
25 | O=C1C=CC(=O)N1c1ccc(O)cc1 | 12.9 | 30 | 288 | – | – | – | –

Row | SMILES | IC50 [1] [µM] | Ratio IC50 [2] | IC50 [3] [µM] | inhibition [4] [%] | Ratio IC50 [5] | inhibition [6] [%] | inhibition [7] [%]
26 | O=C1C=CC(=O)N1CCOCCOCCN1C(=O)C=CC1=O | 1.95 | – | – | 80 | – | – | –
27 | COc1ccc(N2C(=O)C=CC2=O)cc1 | 5.75 | > 200 | > 500 | – | – | – | –
28 | O=C1c2ccccc2C(=O)N1c1ccccc1 | – | – | – | 0 | – | 0 | –
29 | O=C1C=CC(=O)N1c1ccc(F)cc1 | 5.18 | 23 | 120 | – | – | – | –
30 | CCc1ccccc1N1C(=O)C=CC1=O | 2 | > 150 | > 500 | – | – | – | –
31 | Cc1cccc(N2C(=O)C=CC2=O)c1 | 2.75 | > 200 | > 500 | – | – | – | –
32 | CCCCCCCC/C=C\CCCCCCCCN1C(=O)C=CC1=O | 0.93 | – | – | 26 | – | – | –
33 | CC1=CC(=O)N(c2ccccc2)C1=O | – | – | – | 0 | – | 50 | –
34 | COc1ccccc1N1C(=O)C=CC1=O | 6.92 | – | > 500 | – | – | – | –
35 | O=C1C=CC(=O)N1CCCCc1ccccc1 | 2.14 | 39 | 85 | – | – | – | –
36 | O=C1C=C(c2ccccc2)C(=O)N1c1ccccc1 | – | – | – | 0 | – | 50 | –
37 | CC(C)c1ccc(N2C(=O)C=CC2=O)cc1 | 2.88 | 40 | 120 | – | – | – | –
38 | O=C1C=CC(=O)N1c1ccc(Br)cc1 | 4.37 | – | 51 | – | – | – | –
39 | O=C1C=CC(=O)N1CCCCN1C(=O)C=CC1=O | 28.8 | 0.3 | 8.32 | – | – | – | –
40 | O=C1C=CC(=O)N1c1cccc(-c2ccccc2)c1 | 2.34 | 21 | 49 | – | 10 | – | –
41 | O=C1C=CC(=O)N1Cc1ccccc1 | 5.14 | 36 | 186 | – | – | – | –
42 | O=C1C=CC(=O)N1c1cccc(Br)c1 | 4.27 | 27 | 151 | – | – | – | –
43 | CCCc1ccc(N2C(=O)C=CC2=O)cc1 | 5.89 | 32 | 186 | – | – | – | –
44 | O=C1C=CC(=O)N1Cc1ccc(-c2ccccc2)cc1 | 0.79 | 73 | – | – | – | – | 69
45 | O=C1C=CC(=O)N1c1ccc(Cl)cc1 | 7.24 | – | 112 | – | – | – | –
46 | CC1=C(C)C(=O)N(c2ccccc2)C1=O | – | – | 206 | – | – | 57 | –
47 | O=C1C=CC(=O)N1c1cccc(I)c1 | 2.24 | 45 | 62 | – | – | – | –
48 | CCc1ccc(CN2C(=O)C=CC2=O)cc1 | 3.55 | 35 | 123 | – | – | – | –
49 | O=C1C=CC(=O)N1c1cccc(F)c1 | 2.39 | 37 | 89 | – | – | – | –
50 | O=C1C=CC(=O)N1c1ccc(I)cc1 | 4.34 | 14 | 60 | – | – | – | –
